SENP1 inh = human SENP1 catalytic domain inhibitors, primary screen, biochemical, FRET, uHTS | inhibition, % at 10 µM | AID 624204, 2012 | recombinant SENP1 catalytic domain, CyPet-SUMO1-YPet FRET cleavage | 0.21% of 360,000 active | Sentrin-specific protease 1 (Homo sapiens), Q9P0U3;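 active = inhibition at least 30% at 10 µM, raw YFP signal under a set limit, fluorescence ratio 0.5 to 1.5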;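 also: 0% = enzyme with DMSO and 100% = no enzyme wells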
Target sequence (Q9P0U3 419-644 limits assumed): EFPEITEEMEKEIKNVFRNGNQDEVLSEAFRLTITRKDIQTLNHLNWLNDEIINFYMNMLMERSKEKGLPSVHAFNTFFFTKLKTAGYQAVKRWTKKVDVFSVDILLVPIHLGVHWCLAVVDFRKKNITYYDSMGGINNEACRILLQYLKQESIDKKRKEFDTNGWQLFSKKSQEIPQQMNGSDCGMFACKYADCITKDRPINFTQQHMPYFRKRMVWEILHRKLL
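Assay system: hSENP1 catalytic domain, recombinant. Amount: SENP1 enzyme, 20 pM final. Schedule: 50 min reaction, RT, dark. Technique: FRET, CFP and YFP emission. Control set: no-enzyme wells low, DMSO-plus-enzyme wells high control.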
SENP8 block-1 = human SENP8 protease inhibitors, primary screen, biochemical, fluorescence, Nedd8 protein substrate, uHTS; recombinant SENP8; inhibition, % at 20 µM; 0.64% of 360,000 active; in the data active = inhibition mostly above about 40%, no sharp cut-off; inactive = mostly below about 27%
Target sequence (Q96LD8 whole entry, looked up): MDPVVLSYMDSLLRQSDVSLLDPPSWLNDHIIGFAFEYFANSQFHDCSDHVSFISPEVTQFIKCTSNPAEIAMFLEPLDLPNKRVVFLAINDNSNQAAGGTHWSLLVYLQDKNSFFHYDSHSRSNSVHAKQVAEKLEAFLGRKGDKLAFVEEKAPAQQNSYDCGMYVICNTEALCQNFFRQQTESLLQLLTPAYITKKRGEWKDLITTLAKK
CendR NRP1 mod = modulators of CendR peptide binding to NRP-1, primary screen, biochemical, fluorescence polarization, uHTS. AID 602438, 2012. 0.85% of 360,000 active. Neuropilin-1 (Homo sapiens), O14786. FAM-RPARPAR peptide binding to NRP-1. inhibition, % at 25 µM;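 active = inhibition or corrected inhibition above about 18%, plus a signal ratio from 0.5 to 1.5, limit read from the data, passing the limit was not always enough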
SENP8 block-2 = SENP8 protease inhibitors, primary screen, biochemical, luminescence; Sentrin-specific protease 8 (Homo sapiens), Q96LD8; purified SENP8, Z-RLRGG-aminoluciferin cleavage; inhibition, % at 10 µM; 1.2% of 330,000 active; AID 2540, 2010; in the data active = inhibition above about 50%
SENP6 inh = SENP6 protease inhibitors, primary screen, biochemical, luminescence, uHTS; Sentrin-specific protease 6 (Homo sapiens), Q9GZR1; Recombinant SENP6 catalytic domain, aminoluciferin luminescence; inhibition, % at 10 µM; 1.8% of 330,000 active; AID 2599, 2010;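 active = inhibition above about 50% at the single tested dose, limit read from the data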;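 also: plate controls were DMSO wells with enzyme for no effect and DMSO wells lacking enzyme for full effect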
SENP7 inh = SENP7 protease inhibitors, primary screen, biochemical, luminescence, uHTS | AID 434973, 2010 | recombinant SENP7, Z-RLRGG-aminoluciferin luminescence, 40 min | inhibition, % at 5 µM | 1.5% of 330,000 active | Sentrin-specific protease 7 (Homo sapiens), Q9BQF6;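 active = inhibition above about 50% at the single test dose, limit read from the data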;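 also: plate controls were DMSO with enzyme for no effect and no enzyme buffer wells for full effect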
SENP8 conf = SENP8 protease inhibitors, retest, confirmation, biochemical, luminescence, single concentration. shares compounds with SENP7 inh. Recombinant SENP8, Z-RLRGG-aminoluciferin luminescence, 60 min. inhibition, % at 12.5 µM. 40% of 6,200 active;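 active = mean inhibition across replicates above about 50%, limit read from the data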
SENP6 confirm = SENP6 protease inhibitors, confirmation, biochemical, luminescence, single concentration; shares compounds with SENP7 inh; recombinant SENP6, Z-RLRGG-aminoluciferin luminescence; 58% of 6,200 active; inhibition, % at 12.5 µM; AID 488915, 2010
SENP7 confirm = SENP7 protease inhibitors, retest, confirmation, biochemical, luminescence, single concentration | 69% of 6,200 active | recombinant SENP7, Z-RLRGG-aminoluciferin luminescence, 40 min | inhibition, % at 12.5 µM | shares compounds with SENP7 inh
Casp3 select = caspase-3 protease inhibitors, confirmation, selectivity assay for SENP inhibitor project, biochemical, single concentration | inhibition, % at 12.5 µM | AID 488918, 2010 | 60% of 6,200 active | purified caspase-3, Z-DEVD-aminoluciferin luminescence, 60 min | shares compounds with SENP7 inh;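 active = mean inhibition above about 50%, limit read from the data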;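 also: plate controls were enzyme with DMSO for no effect and wells without caspase-3 for full effect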
Target sequence (P42574 28-227 limits assumed): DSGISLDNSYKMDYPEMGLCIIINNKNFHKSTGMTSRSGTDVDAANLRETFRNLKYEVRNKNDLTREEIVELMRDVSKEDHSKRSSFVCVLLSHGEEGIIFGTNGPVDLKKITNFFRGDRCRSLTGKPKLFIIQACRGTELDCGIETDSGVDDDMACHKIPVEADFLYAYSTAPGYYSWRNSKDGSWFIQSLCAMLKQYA
Luc interf = interferes with luciferase luminescence in SENP counter-screen; 39% of 6,200 active; shares compounds with SENP7 inh; Pre-incubated SENP8/Z-RLRGG-aminoluciferin, luciferase luminescence interference; inhibition, % at 12.5 µM;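 active = mean inhibition above about 50% when retested at one dose, limit read from the data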;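 also: plate controls were DMSO wells with completed reaction for no effect and substrate without enzyme for full effect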
An asterisk follows results filed as active; / = no result given. In the library only some 3.3% were active in any assay of this set; here they are far more common.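 The calls were made as follows, unless noted: active = mean inhibition above about 50% in the one-dose retest (limit read from the data); inactive = the rest.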

SMILES	SENP1 inh	SENP8 block-1	CendR NRP1 mod	SENP8 block-2	SENP6 inh	SENP7 inh	SENP8 conf	SENP6 confirm	SENP7 confirm	Casp3 select	Luc interf
Fc1cccc(-c2cc3nc4c(c(NCc5ccco5)n3n2)CCCC4)c1	-5	-281	-9	70*	85*	1	0	14	19	31	46
CCN1CCN(CCNC(=O)Cn2c(=O)c3cccn3c3ccc(F)cc32)CC1	-1	-3	17	8	5	1	/	/	/	/	/
CN(C)c1ccc(C(=O)/C=C/c2ccccc2)cc1	20	9	-13	63*	84*	79*	27	17	56*	30	45
Cc1cc(NC(=O)COc2ccc3ccccc3c2Br)no1	-2	-10	-8	5	-13	-1	/	/	/	/	/
COc1cccc(-c2nnc(-c3ccco3)o2)c1	-1	-111	-8	49	67*	55*	58*	56*	87*	80*	65*
COc1ccc(-c2nnc(SCc3ccccc3F)o2)cc1	4	15	5	53*	69*	67*	68*	70*	89*	49	51*
N#Cc1ccc(C(=O)Nc2ccc3ccccc3c2)cc1	-2	-8	17	22	29	72*	32	37	81*	59*	5
O=C1c2ccccc2C(=O)N1/N=C/c1ccc(O)c(O)c1	1	12	6	51*	66*	46	6	41	82*	70*	64*
Cc1cc(C)n(CCc2nc(-c3ccc(-c4ccccc4)cc3)cs2)n1	1	4	4	19	83*	80*	27	50	68*	36	21
CCCSc1ccc2nc(-c3ccccc3)cn2c1	3	-356	-13	96*	96*	98*	98*	99*	102*	97*	93*
Cc1ccc2nc(NC(=O)CCCc3nc4ccccc4s3)sc2c1	-8	3	-13	6	17	9	/	/	/	/	/
COc1ccccc1/C=C/C=N/Nc1cccc(C(=O)O)c1	-23	-167	10	95*	98*	87*	99*	100*	102*	80*	98*
Cc1nc(SCC(=O)NCc2ccccc2)c2oc3ccccc3c2n1	0	15	-1	-8	1	-3	/	/	/	/	/
COc1cccc(/C=N\NC(=O)c2ccc(C)nc2)c1	1	-5	-2	-12	-5	0	/	/	/	/	/
N/C(=N\OC(=O)c1ccc2ccccc2c1)c1ccncc1	0	-12	-4	56*	47	67*	70*	71*	90*	77*	73*
Cc1cccc(C(=O)Nc2nnc(SCC(=O)Nc3ccc4c(c3)oc3ccccc34)s2)c1	-2	-19	-14	-16	-43	-3	/	/	/	/	/
Cc1cccc(/C=N\Nc2nnc(-c3ccccc3)c(=O)[nH]2)c1	1	7	-2	-5	-19	-2	/	/	/	/	/
CC(=O)Nc1ccc(NC(=O)c2ccccc2F)cc1	2	10	-6	-3	6	1	/	/	/	/	/
CCc1ccc([C@H]2[C@@H]3C(=O)C[C@@H]4C(=O)NC(=O)[C@@H]4[C@@H]3CN2S(=O)(=O)c2ccc(C)cc2)cc1	-19	7	-1	/	/	/	/	/	/	/	/
COC(=O)[C@H](NC(=O)c1cc([C@@H](NC(=O)OC(C)(C)C)C(C)C)sc1N)C(C)C	-3	-9	-20	/	/	/	/	/	/	/	/
CC(=O)Oc1ccc2nc(/C=C/c3ccccc3)oc(=O)c2c1	-38	-198	15	77*	36	72*	16	22	49	62*	52*
CCN(CC)Cc1nc2nc(Cl)c(Cl)nc2[nH]1	-33	-54	-23	/	/	/	/	/	/	/	/
COc1ccc(/C=C2/SC(=S)N(CCC(=O)O)C2=O)cc1	-32	13	-7	98*	98*	85*	98*	100*	104*	65*	81*
O=c1c2ccccc2nc(-c2ccco2)n1Cc1ccccc1	0	8	12	63*	77*	69*	79*	76*	89*	78*	77*
CC1=C(C(=O)N(C)C)CC(CC(=O)NCCCN(C)C)C(=O)N1Cc1ccccc1 (configuration not stated)	-3	2	-12	/	/	/	/	/	/	/	/
SMILES	SENP1 inh	SENP8 block-1	CendR NRP1 mod	SENP8 block-2	SENP6 inh	SENP7 inh	SENP8 conf	SENP6 confirm	SENP7 confirm	Casp3 select	Luc interf
Nc1cc(-c2ccc(Cl)cc2)nn1-c1ccccc1	-1	-2	1	48	34	63*	36	38	80*	53*	71*
Cn1nccc1C(=O)Nc1ccc(OC(=O)c2ccnn2C)cc1	11	10	0	-9	-28	-4	/	/	/	/	/
CN(C)CCCN(C(=O)COc1ccc(Cl)cc1)c1nc2ccc(F)cc2s1	3	26	4	3	55*	9	6	-2	-1	-1	-6
Cc1cc(C)c2nc(NC(=O)c3ccco3)sc2c1	1	-214	0	80*	76*	80*	11	73*	92*	61*	16
COC(=O)[C@]12CCCCC=C1N(Cc1ccc3c(c1)OCO3)C(=O)[C@H](CC(=O)N1CCN(C(=O)c3ccco3)CC1)C2	5	17	5	/	/	/	/	/	/	/	/
O=C(c1cccs1)c1ccc(-c2cccs2)s1	10	-376	-21	94*	95*	94*	65*	96*	97*	86*	42
O=C(CCc1ccccc1)NC(c1cccs1)c1cc(Cl)c2cccnc2c1O (configuration not stated)	2	2	3	/	/	/	/	/	/	/	/
